# ZTA DNA inh – blocks Epstein-Barr virus ZTA, an EBNA-1 counter-screen; P03206; ZTA-DNA binding, fluorescence polarization; inhibition, % at 11 µM; 320,000 tested, 0.15% active; AID 2234; in the data active = inhibition above about 33%
# EBNA-1 inhibitor – EBNA-1 DNA-binding inhibitors, primary screen, biochemical, fluorescence polarization | AID 1950, 2009 | 300,000 tested, 0.34% active | inhibition, % at 14.8 µM; in the data active = inhibition above about 28%
# UBC13 polyUb – UBC13 polyubiquitin chain formation inhibitors, primary screen, biochemical, TR-FRET, uHTS; Ubiquitin-conjugating enzyme E2 N (Homo sapiens), P61088; 330,000 tested, 0.47% active; inhibition, % at 20 µM; in the data active = inhibition above about 45%, passing the limit was not always enough
# Target sequence (P61088 whole entry, looked up): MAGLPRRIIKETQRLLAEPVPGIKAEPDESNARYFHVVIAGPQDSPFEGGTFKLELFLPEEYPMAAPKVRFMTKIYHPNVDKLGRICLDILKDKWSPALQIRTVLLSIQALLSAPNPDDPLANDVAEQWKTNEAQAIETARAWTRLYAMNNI
# PfM18AAP inh-1 – PfM18AAP inhibitors, malaria aminopeptidase, primary screen, biochemical, QFRET, recombinant enzyme; M18 aspartyl aminopeptidase (Plasmodium falciparum 3D7); H-Glu-NHMec fluorogenic cleavage; inhibition, % at 7.35 µM; 290,000 tested, 1.2% active;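 active = inhibition above the campaign mean inhibition over all tested compounds plus 3 SD, cut at about 28% in these data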;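 also: 0% = plate median of test compound wells and 100% = 2 mM ZnCl2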
# PfGluPho inh – PfG6PD enzyme inhibitors, primary screen, biochemical, fluorescence intensity, uHTS | glucose-6-phosphate dehydrogenase-6-phosphogluconolactonase (Plasmodium falciparum 3D7) | PfGluPho enzyme, NADPH resazurin-diaphorase fluorescence | inhibition, % at 20 µM | 350,000 tested, 0.78% active | AID 504690, 2011;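 active = inhibition reaching at least a set limit at 20 µM in the primary screen, cut at about 59% in these data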;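 also: 0% = DMSO wells with substrate and 100% = DMSO wells lacking glucose-6-phosphate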
# Apaf-1 inh – inhibitors of human Apaf-1 apoptosome, primary screen, biochemical, DEVD-Rh110 fluorescence, uHTS. reconstituted apoptosome caspase-3 activity. inhibition, % at 20 µM. 330,000 tested, 0.71% active; active = inhibition of at least 40% at 20 µM;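 also: plate controls were DMSO wells for no effect and DEVD-CHO caspase inhibitor wells for full effect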
#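 Material: reconstituted apoptosome with Apaf-1, cytochrome c, caspase-9, procaspase-3, dATP / Buffer or medium: pH 7.5 Hepes buffer with CHAPS, BSA, DTT / Also added: cytochrome c with DEVD-Rh110 / Schedule: compound with Apaf-1, dATP, procaspase-3 30 min, then 50 min reaction, room temperature / Technique: rhodamine 110 fluorescence at Ex 480/Em 540 nm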
# PfM18AAP inh-2 – PfM18AAP inhibitors, malaria aminopeptidase, confirmation, biochemical, QFRET, recombinant enzyme, triplicate; shares compounds with PfM18AAP inh-1; H-Glu-NHMec fluorogenic cleavage; 2,400 tested, 28% active; inhibition, % at 7.35 µM;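 active = mean inhibition over replicate wells above the hit cutoff set for the earlier primary screen, cut at about 29% in these data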;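 also: 0% = median of test compound wells and 100% = 2 mM ZnCl2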
# CTSL1 confirm – cathepsin L1 inhibitors, retest, confirmation, counter-screen for PFM18AAP inhibitor project, biochemical, QFRET, triplicate. shares compounds with PfM18AAP inh-1. purified cathepsin L1, Z-Leu-Arg-MCA fluorescence. inhibition, % at 5.96 µM. 2,400 tested, under 10 active. AID 2178, 2009;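 active = average inhibition across replicates above the hit cutoff set in the earlier primary screen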;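 also: 0% = median of test compound wells and 100% = Z-Phe-Ala-diazomethylketone 1 µM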
# Target sequence (P07711 whole entry, looked up): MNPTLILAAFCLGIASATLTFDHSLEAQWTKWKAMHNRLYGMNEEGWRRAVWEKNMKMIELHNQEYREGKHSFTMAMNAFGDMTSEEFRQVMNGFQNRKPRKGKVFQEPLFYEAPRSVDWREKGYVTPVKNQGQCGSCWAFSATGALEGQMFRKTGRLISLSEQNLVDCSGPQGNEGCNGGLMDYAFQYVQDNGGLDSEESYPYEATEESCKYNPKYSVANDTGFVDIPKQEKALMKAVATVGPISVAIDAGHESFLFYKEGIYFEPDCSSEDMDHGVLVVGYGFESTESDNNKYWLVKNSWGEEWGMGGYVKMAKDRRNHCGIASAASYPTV
# Numbers without * were called inactive; / = not tested or not shown. Most compounds without a hit are left out; they make up all but 2.9% or so of the library.
SMILES,ZTA DNA inh,EBNA-1 inhibitor,UBC13 polyUb,PfM18AAP inh-1,PfGluPho inh,Apaf-1 inh,PfM18AAP inh-2,CTSL1 confirm
O=C(Nc1ccc([N+](=O)[O-])cc1)Nn1cnnc1,8.1,4.5,-0.8,80.7*,-0.5,1.4,71.7*,-0.4
COC(=O)C1=C(C(=O)c2ccc(C)cc2)C(c2ccc(OC)c(OC)c2)n2nnnc2N1 (stereo unspecified),-12.3,-5.6,-7.7,46.6*,-3.2,-2.8,-32.0,1.9
CCn1c(CNC(=O)c2ccccc2Br)nnc1SCC(=O)NC1=NCCS1,5.6,-16.0,0.9,1.1,-1.3,-0.6,/,/
CCc1c(O)c(-c2ccccc2)c(=O)n(-c2ccccn2)c1-c1ccccc1,3.1,2.5,-10.3,39.2*,17.6,4.8,-28.9,-1.5
CC(=O)C1=C(O)C(=O)N(c2ccc(Br)cn2)C1c1ccc(F)cc1 (stereo unspecified),-2.0,6.4,6.1,0.8,-24.2,-8.9,/,/
Cc1ccc(C2(c3noc(CN(C)CCCN4CCOCC4)n3)CCCC2)cc1,1.9,-6.3,-3.2,-4.3,/,-19.2,/,/
CCS(=O)(=O)N1Cc2ccccc2CC1C(=O)Nc1ccc(F)c(F)c1F (stereo unspecified),3.4,10.8,4.7,2.5,-11.0,3.6,/,/
C=CCc1c(C)nc(-c2ccccc2)nc1Nc1ccc(O)cc1,9.6,2.2,11.3,-4.0,-8.4,0.1,/,/
C/C(=N\NC(=O)CC#N)c1ccc(Oc2ccccc2)cc1,1.6,-13.5,-11.0,33.0*,-6.9,12.5,-27.8,2.2
CC(=O)Oc1cc2cccc(OC(C)=O)c(=O)c2c(OC(C)=O)c1OC(C)=O,-7.5,-4.5,-18.2,53.2*,3.7,0.6,30.0*,-11.2
COc1ccc(CNC(=O)c2ccc3c(c2)N(C)C(=O)CS3=O)cc1 (stereo unspecified),-0.9,0.3,14.9,47.1*,40.8,-3.2,-15.2,4.9
O=C1NC(=S)CN1c1ccccc1,-2.8,-4.5,0.0,41.6*,43.4,-0.6,13.5,-3.8
COc1ccc(/C=C2\SC(=O)N(CC(=O)NN3CCN(C)CC3)C2=O)cc1OC,6.4,4.9,-5.1,37.2*,5.5,-3.3,-52.6,3.7
CCOC(=O)c1c(-c2cccs2)csc1N,10.4,-2.6,6.2,36.0*,21.6,7.3,-41.8,-1.9
CN(C)C(=S)Nc1nc2ccccc2s1,/,/,/,46.4*,50.0,/,-15.0,5.2
CCc1noc(C)c1C(=O)Nc1nc2c(C)cc(C)cc2s1,-10.9,1.6,2.2,/,14.8,10.6,/,/
Cc1cc(N/N=C/c2ccc(O)cc2O)nc(-c2ccccc2O)n1,12.8,21.5,/,52.2*,29.7,/,53.7*,-1.2
COc1cc(/C=C2/C(=O)N(c3ccc(C(=O)O)cc3)N=C2C)cc(OC)c1O,/,/,-123.1,49.9*,45.0,77.6*,28.6*,-2.2
Cc1occc1C(=O)NNS(=O)(=O)c1ccc(Cl)cc1,-7.2,7.5,0.1,8.2,3.1,-0.8,/,/
COc1ccc(C2(c3ccc(O)cc3O)CC(c3ccccc3Cl)NC(=S)N2)cc1 (stereo unspecified),7.8,3.0,-2.8,11.0,24.9,18.4,/,/
Oc1cccc(Nc2ccccc2)c1,7.2,/,1.7,/,7.4,-2.1,/,/
O=C(c1ccc(Cl)cc1)c1c[nH]c(C(=O)NNc2cccc(Cl)n2)c1,-3.6,-11.7,-3.2,51.0*,-7.9,6.1,35.8*,-5.7
O=C(Cc1ccccc1)NN1C(=O)/C(=C/c2ccc(C(=O)O)cc2)SC1=S,-3.5,-17.7,-12.4,34.3*,-3.3,0.0,-27.5,5.8

# From PubChem
